Compound activity as filed in PubChem BioAssay.
SIAE inh: human SIAE inhibition, primary screen | Q9HAT2 | SIAE FP-Rh probe binding, fluorescence polarization | inhibition, % at 9.66 µM | 370,000 tested, 0.69% active;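 active means inhibition above a cutoff: mean of compounds within the control limits plus 3 SD of those, cut at about 17% in these data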
PRMT1 FP inh: PRMT1 (human) inhibition, primary screen | Q99873 | recombinant PRMT1, activity-based probe fluorescence polarization | inhibition, % at 2.79 µM | 370,000 tested, 1.3% active | AID 652257;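 active means inhibition above about 21% made by adding two undisclosed values, limit read from the data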
Target sequence (Q99873 whole entry, looked up): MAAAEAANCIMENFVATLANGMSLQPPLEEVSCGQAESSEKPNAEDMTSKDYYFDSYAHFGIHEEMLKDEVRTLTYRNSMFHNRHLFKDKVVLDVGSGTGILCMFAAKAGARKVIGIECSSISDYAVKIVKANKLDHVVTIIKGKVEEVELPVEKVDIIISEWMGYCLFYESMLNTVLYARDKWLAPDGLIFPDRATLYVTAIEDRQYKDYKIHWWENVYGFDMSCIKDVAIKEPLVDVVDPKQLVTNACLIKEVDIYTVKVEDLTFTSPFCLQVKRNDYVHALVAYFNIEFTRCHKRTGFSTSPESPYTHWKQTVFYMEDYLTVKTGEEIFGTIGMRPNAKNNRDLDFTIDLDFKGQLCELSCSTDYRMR
ABHD4 inh: inhibitors of mouse ABHD4 | Q8VD66 | purified mABHD4, FP-Rh probe fluorescence polarization | inhibition, % at 8.92 µM | 370,000 tested, 0.54% active | AID 720543;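 active means inhibition exceeding the mean over every tested compound plus 3 SD, cut at about 30% in these data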
Target sequence (Q8VD66 whole entry, looked up): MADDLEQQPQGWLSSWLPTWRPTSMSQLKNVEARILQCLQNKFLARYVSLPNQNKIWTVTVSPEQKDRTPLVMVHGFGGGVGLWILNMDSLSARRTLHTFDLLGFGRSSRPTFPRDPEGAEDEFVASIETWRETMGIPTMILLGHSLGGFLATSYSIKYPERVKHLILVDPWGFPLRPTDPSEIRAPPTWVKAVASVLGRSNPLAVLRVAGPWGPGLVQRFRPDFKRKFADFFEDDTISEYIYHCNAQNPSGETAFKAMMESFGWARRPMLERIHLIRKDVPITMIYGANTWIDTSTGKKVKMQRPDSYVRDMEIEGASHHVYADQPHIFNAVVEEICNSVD
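Material: mouse ABHD4 enzyme, wild type; Benchmarks: S159A mutant high control, sample median low control; Buffer or medium: HEPES pH 7.0, NaCl, Pluronic buffer; Signal: fluorescence polarization; Read-out: percent inhibition of probe binding, normalized to plate controls; Timing: pre-incubation 45 min, probe exposure 60 min, at 25 °C; Dosing: 8.92 µM, single dose.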
rCAG RNA binder: r(CAG) repeat RNA binding. AID 651821. TO-PRO-1 dye displacement fluorescence. inhibition, % at 3 µM. 370,000 tested, 1.3% active;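 active means inhibition above the plate cutoff, the mean of all test compounds on that plate plus 3 SD, cut at about 35% in these data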;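 further: higher means more dye released from RNA so lower well fluorescence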
TCR CD3 inh: human TCR-CD3 binding inhibition | TAMRA-labeled TCR probe fluorescence, biochemical | inhibition, % at 9.4 µM | 360,000 tested, 0.37% active; in the data active means inhibition above about 19%;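 further: recombinant mutant TCR 2C K166C tagged with TAMRA read by polarization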
rCAG binder conf: r(CAG) RNA repeat binding, confirmation. shares compounds with rCAG RNA binder. TO-PRO-1 dye displacement fluorescence. inhibition, % at 3 µM. 4,300 tested, 70% active. AID 652065;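 active means inhibition above a per-plate cutoff, the mean inhibition of sample wells plus 3 SD, cut at about 35% in these data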;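 further: loss of TO-PRO-1 fluorescence as compound displaces dye from 1x1 AA loop RNA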
dCAG dye counter: disrupts DNA CAG TO-PRO-1 complex, flagging rCAG hits | 4,300 tested, 94% active | inhibition, % at 3 µM | shares compounds with rCAG RNA binder | d(CAG) DNA oligo TO-PRO-1 dye displacement, fluorescence;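 active means inhibition above its plate's cutoff, the mean test-well inhibition plus 3 SD, cut at about 4.8% in these data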;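 further: hits displace the dye from DNA and so lower well fluorescence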
Numbers stand for hits. In the library only some 3.3% were active in any assay of this set; here they are far more common.

Results for COc1ccc(OC)c(Nc2nc(NCCO)c3ccccc3n2)c1 ?
SIAE inh: inactive; PRMT1 FP inh: inactive; ABHD4 inh: inactive; rCAG RNA binder: inactive; TCR CD3 inh: inactive

Results for Cc1ccc(-c2c(NC(=O)c3ccccc3)nc3ncccn23)cc1 ?
SIAE inh: inactive; PRMT1 FP inh: inactive; ABHD4 inh: inactive; rCAG RNA binder: inactive

What do the screens show for `COC(=O)C1CN(Cc2cn(Cc3ccc(Cl)cc3)nn2)CCS(=O)(=O)N1Cc1ccccc1` (stereo unspecified)?
SIAE inh: inactive; PRMT1 FP inh: inactive; ABHD4 inh: inactive; rCAG RNA binder: inactive

How did CCCCc1c(-c2ccccc2OC)ncn1Cc1cc(F)cc(F)c1 do in these assays?
SIAE inh: inactive; PRMT1 FP inh: inactive; ABHD4 inh: inactive; rCAG RNA binder: inactive; TCR CD3 inh: inactive

How did C/C(=N/NC(=O)c1sc(NS(=O)(=O)c2ccccc2)nc1C)c1ccc(F)cc1 do in these assays?
SIAE inh: inactive; PRMT1 FP inh: inactive; ABHD4 inh: inactive; rCAG RNA binder: 84; TCR CD3 inh: inactive; rCAG binder conf: 49; dCAG dye counter: 15

What do the screens show for `COCCNC(=O)c1onc(CSc2ccccc2)c1C(=O)NCCOC`?
SIAE inh: inactive; PRMT1 FP inh: inactive; ABHD4 inh: inactive; rCAG RNA binder: inactive; TCR CD3 inh: inactive

What do the screens show for `S=C1NC(c2ccccc2)N2C(=S)NC(c3ccccc3)N12` (stereo unspecified)?
SIAE inh: inactive; PRMT1 FP inh: inactive; ABHD4 inh: inactive; rCAG RNA binder: inactive; TCR CD3 inh: inactive

Results for CCn1c2ccccc2c2cc(NC(=O)COC(=O)c3cc(S(N)(=O)=O)c(Cl)cc3Cl)ccc21 ?
SIAE inh: inactive; PRMT1 FP inh: inactive; ABHD4 inh: inactive; rCAG RNA binder: 36.4; TCR CD3 inh: inactive; rCAG binder conf: inactive; dCAG dye counter: 16.9

What do the screens show for `O=C(Nc1ccccc1C(=O)O)c1cccc(C(=O)Nc2ccccc2C(=O)O)c1`?
SIAE inh: inactive; PRMT1 FP inh: inactive; ABHD4 inh: inactive; rCAG RNA binder: 50; TCR CD3 inh: inactive; rCAG binder conf: 42; dCAG dye counter: 9.1

Results for O=C(NCC(c1cccs1)N1CCOCC1)c1cccc(S(=O)(=O)Nc2ccc(F)cc2)c1 (stereo unspecified) ?
SIAE inh: inactive; PRMT1 FP inh: inactive; ABHD4 inh: inactive; rCAG RNA binder: inactive; TCR CD3 inh: inactive

Results for COc1ccc(Oc2ccc(/C=C/C(=O)c3ccc(O)cc3)cc2[N+](=O)[O-])cc1 ?
SIAE inh: inactive; PRMT1 FP inh: inactive; ABHD4 inh: inactive; rCAG RNA binder: 36.5; TCR CD3 inh: inactive; rCAG binder conf: inactive; dCAG dye counter: 10.7

How did COc1ccc(NC(=O)CN(C)C(=O)c2cccc(-n3cccc3)c2)cc1 do in these assays?
SIAE inh: inactive; PRMT1 FP inh: inactive; ABHD4 inh: inactive; rCAG RNA binder: inactive; TCR CD3 inh: inactive

How did CCc1ccc(N=C2NC(=O)/C(=C/c3ccc(OCC(=O)O)c(OC)c3)S2)cc1 do in these assays?
SIAE inh: inactive; PRMT1 FP inh: inactive; ABHD4 inh: inactive; rCAG RNA binder: 42; TCR CD3 inh: inactive; rCAG binder conf: 39; dCAG dye counter: 12

How did O=C(NCC(c1cccs1)N1CCOCC1)c1ccccc1NS(=O)(=O)c1ccc(Cl)c([N+](=O)[O-])c1 (stereo unspecified) do in these assays?
SIAE inh: inactive; PRMT1 FP inh: inactive; ABHD4 inh: inactive; rCAG RNA binder: 77.6; TCR CD3 inh: inactive; rCAG binder conf: 78.4; dCAG dye counter: 36.3

How did Cc1ccc(C)c(S(=O)(=O)NNC(=O)c2sc(NS(=O)(=O)c3ccccc3)nc2C)c1 do in these assays?
SIAE inh: inactive; PRMT1 FP inh: inactive; ABHD4 inh: inactive; rCAG RNA binder: 47; TCR CD3 inh: inactive; rCAG binder conf: inactive; dCAG dye counter: 6.4

How did CC(C)(C)c1ccc(S(=O)(=O)NC(=O)C2(C)CCN2C(=O)Cc2cccc3ccccc23)cc1 (stereo unspecified) do in these assays?
SIAE inh: inactive; PRMT1 FP inh: inactive; ABHD4 inh: inactive; rCAG RNA binder: 71.3; TCR CD3 inh: inactive; rCAG binder conf: 62.2; dCAG dye counter: 24.8

What do the screens show for `Cc1cc(C(=O)O)ccc1-n1c(C)cc(C=C2C(=O)c3ccccc3C2=O)c1C`?
SIAE inh: inactive; PRMT1 FP inh: inactive; ABHD4 inh: inactive; rCAG RNA binder: 43; TCR CD3 inh: inactive; rCAG binder conf: 41; dCAG dye counter: 11

How did CCOC(=O)C1=C(CC)Nc2ccccc2N/C1=N\S(=O)(=O)c1cc(Br)ccc1Br do in these assays?
SIAE inh: inactive; PRMT1 FP inh: inactive; ABHD4 inh: inactive; rCAG RNA binder: 63.1; TCR CD3 inh: inactive; rCAG binder conf: 59.0; dCAG dye counter: 21.2

How did Cc1cccc(NS(=O)(=O)c2ccc(C)c(NS(=O)(=O)c3cccs3)c2)c1 do in these assays?
SIAE inh: inactive; PRMT1 FP inh: inactive; ABHD4 inh: inactive; rCAG RNA binder: 36.2; TCR CD3 inh: inactive; rCAG binder conf: inactive; dCAG dye counter: 7.9

How did O=C(NCCCN1CCN(c2ccc(F)cc2)CC1)Nc1ccccc1 do in these assays?
SIAE inh: inactive; PRMT1 FP inh: inactive; ABHD4 inh: inactive; rCAG RNA binder: inactive

Results for CC(C)c1cc(C(=O)N(C2CCCCC2)C2CCCCC2)no1 ?
SIAE inh: inactive; PRMT1 FP inh: inactive; ABHD4 inh: inactive; rCAG RNA binder: inactive

How did CCCCCCNC(=O)C1CSCCS(=O)(=O)N1Cc1ccc(F)cc1 (stereo unspecified) do in these assays?
SIAE inh: inactive; PRMT1 FP inh: inactive; ABHD4 inh: inactive; rCAG RNA binder: inactive

Results for Cc1ccc(-n2c(Cc3cccs3)nnc2SCC(=O)Nc2cccc3ccccc23)cc1 ?
SIAE inh: inactive; PRMT1 FP inh: inactive; ABHD4 inh: inactive; rCAG RNA binder: inactive

How did COc1ccc(O)c(C(=O)c2cnc3nc4ccccc4n3c2)c1 do in these assays?
SIAE inh: inactive; PRMT1 FP inh: inactive; ABHD4 inh: inactive; rCAG RNA binder: 40; TCR CD3 inh: inactive; rCAG binder conf: inactive; dCAG dye counter: 6.5

What do the screens show for `O=[N+]([O-])c1ccc(SCCc2ccccn2)cc1`?
SIAE inh: inactive; PRMT1 FP inh: inactive; ABHD4 inh: inactive; rCAG RNA binder: inactive; TCR CD3 inh: inactive

How did CC(C)=CCC/C(C)=C/Cc1c(O)ccc(C(=O)/C=C/c2ccc(O)cc2)c1O do in these assays?
SIAE inh: inactive; PRMT1 FP inh: inactive; ABHD4 inh: inactive; rCAG RNA binder: 68; TCR CD3 inh: inactive; rCAG binder conf: 39; dCAG dye counter: 24

How did O=C1NC(=Nc2ccccc2Cl)S/C1=C\c1cc([N+](=O)[O-])ccc1O do in these assays?
SIAE inh: inactive; PRMT1 FP inh: inactive; ABHD4 inh: inactive; rCAG RNA binder: 82.4; TCR CD3 inh: inactive; rCAG binder conf: 69.3; dCAG dye counter: 27.2
